Rin1-Abl PPI inh: blocks binding of human Rin1 to Abl; AID 588664; inhibition, % at 7.35 µM; TR-FRET Rin1/Abl binding, biochemical; P00519+Q13671; 0.4% of 360,000 active; in the data active = inhibition above about 5%, passing the limit was not always enough
GRK2 inh: blocks RNA aptamer binding to human GRK2; inhibition of aptamer binding, % at 10 µM; 0.59% of 330,000 active; P25098; bead flow cytometry, FAM-aptamer displacement from GRK2;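 active = inhibition of aptamer binding above 40%, roughly 3 SD of noise, on plates passing a quality check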;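 also: median bead fluorescence of bound FAM aptamer so fluorescent compounds give negative values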
Target sequence (P25098 whole entry, looked up): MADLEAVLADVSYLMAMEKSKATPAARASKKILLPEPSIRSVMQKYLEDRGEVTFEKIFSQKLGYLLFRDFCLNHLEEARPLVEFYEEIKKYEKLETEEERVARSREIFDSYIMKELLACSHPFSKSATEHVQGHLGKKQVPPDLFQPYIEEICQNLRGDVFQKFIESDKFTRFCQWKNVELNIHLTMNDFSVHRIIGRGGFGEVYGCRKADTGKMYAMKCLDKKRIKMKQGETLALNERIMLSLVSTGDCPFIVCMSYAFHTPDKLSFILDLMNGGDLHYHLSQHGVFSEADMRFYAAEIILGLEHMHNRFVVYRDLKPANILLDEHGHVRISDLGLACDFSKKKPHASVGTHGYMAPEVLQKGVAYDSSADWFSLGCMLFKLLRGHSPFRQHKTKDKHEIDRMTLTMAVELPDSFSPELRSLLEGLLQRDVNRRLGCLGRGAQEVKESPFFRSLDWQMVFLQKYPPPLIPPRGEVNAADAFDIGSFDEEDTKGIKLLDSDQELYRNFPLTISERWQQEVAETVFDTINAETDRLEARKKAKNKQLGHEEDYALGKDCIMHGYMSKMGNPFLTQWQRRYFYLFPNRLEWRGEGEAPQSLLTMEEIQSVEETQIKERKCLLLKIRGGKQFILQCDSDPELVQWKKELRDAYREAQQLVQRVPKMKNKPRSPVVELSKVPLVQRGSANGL
SR-BI DiI inh: mouse SR-BI HDL lipid transfer inhibition. inhibition, % at 12.5 µM. 0.96% of 320,000 active. Q61009. ldlA[mSR-BI] CHO cells, DiI-HDL uptake fluorescence, 3 h;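 active = mean replicate inhibition of at least 70% and a set share of replicates each scoring 70 or more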;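 also: 0% = median of neutral control wells and 100% = median of positive control wells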
SR-BI DiI-HDL act: activators of SR-BI mediated HDL lipid uptake. AID 504775. 0.096% of 320,000 active. CHO ldlA[mSR-BI] cells, DiI-HDL uptake fluorescence, 3 h; 100 = double the neutral-control signal. activation, % at 12.5 µM;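 active = mean replicate activation of at least 60% and every replicate at or above 60%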;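 also: 0% = median plate neutral-control signal and 100% = twice that signal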
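Material: SR-BI-overexpressing, LDLR-lacking CHO cells; schedule: compound exposure 3 h, 37 °C; reagent: DiI-labelled HDL at 10 µg/mL final; technique: bottom-read fluorescence, 550/595 nm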
GRK2 CP1: human GRK2 inhibition confirmation, cherry pick 1; shares compounds with GRK2 inh; bead-bound GRK2, FAM-aptamer displacement, flow cytometry; aptamer displacement, % at 10 µM; 4% of 2,000 active;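 active = aptamer displacement above 40%, near three times the noise of non-fluorescent compounds, on plates passing quality checks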;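 also: negative values mostly reflect intrinsic compound fluorescence rather than true enhancement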
Aptamer quench 1: quenches fluorescent RNA aptamer, GRK2 hit artifact | shares compounds with GRK2 inh | Fluorescent RNA aptamer beads, quenching, flow cytometry; hits give high values | fluorescence change (kMESF span), kMESF (test concentration not listed) | 110 tested, under 10 active;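 active = compounds whose bead fluorescence drops by more than 37 kMESF across the dose range, marking them as dye quenchers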
Aptamer quench SP: aptamer fluorescence quenching in GRK2 counter-screen | 2,000 tested, under 10 active | Carboxyfluorescein RNA aptamer on beads, flow cytometry quenching; hits give low values | shares compounds with GRK2 inh | fluorescence response (% of DMSO), % at 10 µM;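 active = compounds that quench the bead-bound fluorescent RNA probe, cutting fluorescence to under half of the solvent control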;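 also: counterscreen run without GRK2 so only probe quenching by compound is measured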
* = called active by the depositor; nt = no result shown. Hits are enriched below; roughly 1.9% of the tested compounds scored in any of these assays.

SMILES	Rin1-Abl PPI inh	GRK2 inh	SR-BI DiI inh	SR-BI DiI-HDL act	GRK2 CP1	Aptamer quench SP	others
Cc1cc(Cl)ccc1OCCCC(=O)N1CCN(C(=O)c2ccco2)CC1	-3	78*	-2	2	-1	100
O=C(CSc1ccc2nnc(-c3cccnc3)n2n1)Nc1ccc(F)cc1	-3	0	1	-1	nt	nt
O=C(CSc1nnc(C2CC2)n1C1CC1)c1ccc(Br)s1	-10	1	17	-17	nt	nt
COC(=O)c1ccccc1NC(=O)CCS(=O)(=O)c1ccc(Br)cc1	0	nt	0	0	nt	nt
CCc1nc2c(OCC(=O)c3ccc(F)cc3)cccn2c1N(C)C(=O)C(C)C	-1	nt	nt	nt	nt	nt
Cn1ccnc1C1CCCCN1Cc1nc(Cc2cccc(C(F)(F)F)c2)no1 (stereo not drawn)	-1	0	-10	10	-1	101
CNC(=O)c1[nH]cnc1C(=O)Nc1ccc(F)cc1	-2	89*	-14	14	-3	142	Aptamer quench 1=9.5
Cc1cccc(NC(=O)C2CCCN(S(=O)(=O)c3ccc4c(c3)oc(=O)n4C)C2)c1 (stereo not drawn)	1	0	-8	8	nt	nt
C#CCN(C[C@@H]1[C@@H](OC(=O)NCC2CCCCC2)[C@@H](OC(=O)NCC2CCCCC2)Cn2c(=O)n(CCCCCC)c(=O)n21)S(=O)(=O)c1ccc(C)cc1	4	nt	nt	nt	nt	nt
CC(CCC(=O)O)C1CC[C@@]2(C)C3C(=O)CC4C(C)(C)C(O)CC[C@]4(C)C3C(=O)C[C@]12C (stereo partly drawn)	1	44*	0	0	1	98
CCOC(=O)CN(C(=O)c1snc(C(N)=O)c1N)C(C(=O)NCCC(C)C)c1ccc(C)cc1 (stereo not drawn)	-2	nt	nt	nt	nt	nt
O=C(CCCOc1ccccc1)N1CCN(C(=O)c2ccco2)CC1	-3	0	-1	1	nt	nt
Nc1c(C(=O)NCCc2ccccc2)nnn1Cc1ccc(Br)cc1F	-5	50*	3	-3	-7	103
CN1CCC(N2CCN(C3CN(C4CCCCC4)S(=O)(=O)C3)CC2)CC1 (stereo not drawn)	2	nt	nt	nt	nt	nt
COc1ccc(NC(=O)C[C@H]2C(=O)N(c3ccccc3)C[C@@H]2CSC)cc1	-3	nt	nt	nt	nt	nt
O=C(O)C1Nc2c(Cl)cc(Cl)c(Cl)c2C2C=CCC12 (stereo not drawn)	-2	59*	18	-18	6	136
CN(C)C(=O)CCc1ccc2c3c([nH]c2c1)[C@]1(CCc2ccccc2)[C@@H](C(=O)N2CCCCC2)C[C@H](CC(=O)NCc2ccco2)C(=O)N1CC3	-3	0	18	-18	nt	nt
O=C(CCCc1ccncc1)c1ccccc1	2	nt	1	-1	nt	nt
CC(Nc1cccc(C(=O)NC2CC2)c1)c1nnc(-c2ccccc2)o1 (stereo not drawn)	4	4	7	-7	0	97
Cc1cc(C(=O)NNC(=O)c2ccc(C)c([N+](=O)[O-])c2)c(C)o1	2	nt	4	-4	nt	nt
CN(Cc1cccnc1)Cc1c(C(=O)N2CCc3ccccc3C2)nc2ccc(Cl)cn12	-2	93*	-6	6	-1	100
CCCS(=O)(=O)NC(=O)C1(C)CCCN(C(=O)c2c(OC)cccc2OC)C1 (stereo not drawn)	2	nt	nt	nt	nt	nt
CN1C(=O)[C@H]2[C@@H](c3ccc(C(F)(F)F)cc3)N[C@]3(CCCN(Cc4ccc(Br)cc4)C3=O)[C@H]2C1=O	-2	nt	nt	nt	nt	nt
O=C(NCC1CCCO1)c1ccc2c(c1)N(Cc1ccc(F)cc1)CCS2 (stereo not drawn)	6	0	62	-62	nt	nt
COc1cccc(CN(C)C(=O)c2cccc(S(=O)(=O)Nc3cccc(C)c3)c2)c1OC	0	nt	7	-7	nt	nt
SMILES	Rin1-Abl PPI inh	GRK2 inh	SR-BI DiI inh	SR-BI DiI-HDL act	GRK2 CP1	Aptamer quench SP	others
CC1(C(=O)Nc2ccc3c(c2)OCCO3)CCN1C(=O)C1(c2ccc(Cl)cc2)CC1 (stereo not drawn)	0	nt	nt	nt	nt	nt
CCc1cccc(C)c1NC(=O)CSc1n[nH]c(N)n1	0	100*	-12	12	-4	100
CCCC(C)c1nnc(NC(=O)CCS(=O)(=O)c2ccccc2)s1 (stereo not drawn)	1	17	nt	nt	13	98
COc1ccc(/C=C2\CCc3c2nc2ccccc2c3C(=O)O)cc1OC	-19	1	nt	nt	17	100
Cc1oc(-c2ccc(Cl)cc2)nc1CN1CCCC(C(=O)NCc2ccccn2)C1 (stereo not drawn)	-5	0	39	-39	1	93
Cc1ccc(C)c(OCC(=O)N(C)CC(=O)Nc2ccc(Cl)c(C(F)(F)F)c2)c1	4	79*	7	-7	0	103
CC(=O)COC(=O)c1cccc(N2C(=O)C3C4C=CC(C4)C3C2=O)c1 (stereo not drawn)	4	80*	0	0	2	104
CCCN1CCN(C(=O)c2noc3c2COc2ccc(C)cc2-3)CC1	2	59*	-12	12	-2	98
Cc1ccc(CCNC(=O)CC(C)CC2=NS(=O)(=O)c3ccccc3N2)cc1 (stereo not drawn)	0	65*	13	-13	-3	95
COc1cccc(NC(=O)Nc2cccc(C)n2)c1	2	58*	8	-8	-1	93
Cc1ccc(C)c(NC(=O)CCN2C(=O)c3ccccc3C2=O)c1	0	0	8	-8	nt	nt
Cc1cc(/C=N/NC(=O)c2ccccc2F)c(C)n1-c1ccccc1	-2	3	13	-13	nt	nt
Cc1ccc(-c2cn3nc(-c4ccccc4)c(-c4ccccc4)nc3n2)cc1	-2	66*	nt	nt	3	103
O=C(Nc1cccnc1)c1c(O)c2cccc3c2n(c1=O)CC3	1	65*	8	-8	-63	111
Cc1oc(-c2ccc(Cl)cc2)nc1CN1CCCC(C(=O)NCc2cccnc2)C1 (stereo not drawn)	3	0	30	-30	-2	100	Aptamer quench 1=3.4
CCc1nnc(NC(=O)c2cc(-c3ccco3)nc3ccccc23)s1	-4	0	-4	4	-1	97
CC(=O)c1cc2c(cc1NC(=O)C1CN(C(C)=O)c3ccccc3O1)OCO2 (stereo not drawn)	1	26	23	-23	0	104
O=C1CC(c2ccc3c(c2)OCCO3)Oc2ccccc21 (stereo not drawn)	5	0	-4	4	nt	nt
CCC(C)N1C(=O)CCC1C(=O)N1CCN(c2ccc(F)cc2)CC1 (stereo not drawn)	-5	0	-10	10	nt	nt
CC1CC(C)CN(S(=O)(=O)c2cccc(C(=O)OCCN3CCCC3=O)c2)C1 (stereo not drawn)	-2	89*	-4	4	2	98
CCCS(=O)(=O)N1CCC(C(=O)N2CCCC2)CC1	-4	3	-16	16	nt	nt
O=C1C(=O)c2ccc(-c3ccccc3)cc2-c2ccccc21	-2	66*	92*	-92	15	105
COc1ccccc1-c1ccc(Nc2cccc(C(C)=O)c2)nn1	4	2	43	-43	-8	103
CC1=NN(c2cccc(C(=O)O)c2)C(=O)/C1=C\C=C\c1ccco1	2	83*	nt	nt	60*	96	Aptamer quench 1=9.6
CC(C)OCCCNC(=O)c1ccc(CS(=O)(=O)c2cccc(C(F)(F)F)c2)o1	-1	3	2	-2	nt	nt
CC(C)=CCC/C(C)=C/CNC(=O)C[C@H]1C[C@H](C(=O)N2CCOCC2)[C@@]2(CCC3CCCC3)c3[nH]c4cc(CCC(=O)N(C)C)ccc4c3CCN2C1=O	-1	1	-13	13	nt	nt
CCOC(=O)C1CCCCN1Cc1ccc(F)cc1 (stereo not drawn)	-1	75*	-11	11	0	102
O=C(NNS(=O)(=O)c1ccc([N+](=O)[O-])cc1)C(=O)Nc1cccc(C(=O)O)c1	3	69*	-8	8	5	102
O=C(Nc1ccc(N2CCOCC2)c(Cl)c1)c1cc(F)c(F)cc1Cl	-5	1	33	-33	nt	nt

Source: PubChem (several laboratories)
